Calls of active or inactive are those of the source. The calls are words filed in the database; no cut-off is given here.
Assays:
NCI-H3122 = experiment: Antiproliferative activity against human NCI-H3122 cells after 72 hrs by CellTiter-Glo luminescent cell viability assay; type: functional, cell-based
KARPAS-299 = experiment: Antiproliferative activity against human KARPAS299 cells after 72 hrs by CellTiter-Glo luminescent cell viability assay; type: functional, cell-based
SU-DHL-1 = experiment: Antiproliferative activity against human SU-DHL1 cells after 72 hrs by CellTiter-Glo luminescent cell viability assay; type: functional, cell-based
SH-SY5Y [1] = experiment: Antiproliferative activity against human SH-SY5Y cells after 72 hrs by CellTiter-Glo luminescent cell viability assay; type: functional, cell-based
Homo sapiens [2] = organism: Homo sapiens; experiment: Antiproliferative activity against human CHLA20 cells after 72 hrs by CellTiter-Glo luminescent cell viability assay; type: functional, cell-based
Homo sapiens [3] = organism: Homo sapiens; experiment: Antiproliferative activity against human CHLA20 cells after 72 hrs in presence of ABCB1 inhibitor tariquidar by CellTiter-Glo luminescent cell viability assay; type: functional, cell-based
SH-SY5Y [4] = experiment: Antiproliferative activity against human SH-SY5Y cells after 72 hrs in presence of ABCB1 inhibitor tariquidar by CellTiter-Glo luminescent cell viability assay; type: functional, cell-based
[5] = target: Protein cereblon (Homo sapiens) (UniProt Q96SW2); experiment: Displacement of Atto565-Lenalidomide from CRBN fused with DDB1deltaB (unknown origin) by fluorescence polarization assay
Sequence of Protein cereblon (Homo sapiens) (Q96SW2 whole entry, the tested form may be a part): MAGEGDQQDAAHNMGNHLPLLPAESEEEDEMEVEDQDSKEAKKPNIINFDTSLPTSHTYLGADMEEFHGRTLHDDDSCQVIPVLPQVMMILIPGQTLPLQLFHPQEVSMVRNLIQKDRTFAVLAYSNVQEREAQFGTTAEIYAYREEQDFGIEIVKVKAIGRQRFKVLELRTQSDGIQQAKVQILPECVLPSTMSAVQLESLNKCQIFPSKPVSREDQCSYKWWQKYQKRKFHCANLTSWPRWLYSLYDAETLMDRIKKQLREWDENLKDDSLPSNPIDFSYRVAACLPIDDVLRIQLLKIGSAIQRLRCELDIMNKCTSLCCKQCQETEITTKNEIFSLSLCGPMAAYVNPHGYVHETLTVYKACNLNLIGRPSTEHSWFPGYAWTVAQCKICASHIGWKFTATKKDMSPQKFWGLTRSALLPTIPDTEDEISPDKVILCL

[6] = target: T1, ALK tyrosine kinase receptor (Homo sapiens, UniProt Q9UM73); experiment: Induction of ALK degradation in human Kelly cells at 100 nM after 8 hrs by immunoblot method; type: cell-based
T1 sequence (Q9UM73 19-1620 limits assumed): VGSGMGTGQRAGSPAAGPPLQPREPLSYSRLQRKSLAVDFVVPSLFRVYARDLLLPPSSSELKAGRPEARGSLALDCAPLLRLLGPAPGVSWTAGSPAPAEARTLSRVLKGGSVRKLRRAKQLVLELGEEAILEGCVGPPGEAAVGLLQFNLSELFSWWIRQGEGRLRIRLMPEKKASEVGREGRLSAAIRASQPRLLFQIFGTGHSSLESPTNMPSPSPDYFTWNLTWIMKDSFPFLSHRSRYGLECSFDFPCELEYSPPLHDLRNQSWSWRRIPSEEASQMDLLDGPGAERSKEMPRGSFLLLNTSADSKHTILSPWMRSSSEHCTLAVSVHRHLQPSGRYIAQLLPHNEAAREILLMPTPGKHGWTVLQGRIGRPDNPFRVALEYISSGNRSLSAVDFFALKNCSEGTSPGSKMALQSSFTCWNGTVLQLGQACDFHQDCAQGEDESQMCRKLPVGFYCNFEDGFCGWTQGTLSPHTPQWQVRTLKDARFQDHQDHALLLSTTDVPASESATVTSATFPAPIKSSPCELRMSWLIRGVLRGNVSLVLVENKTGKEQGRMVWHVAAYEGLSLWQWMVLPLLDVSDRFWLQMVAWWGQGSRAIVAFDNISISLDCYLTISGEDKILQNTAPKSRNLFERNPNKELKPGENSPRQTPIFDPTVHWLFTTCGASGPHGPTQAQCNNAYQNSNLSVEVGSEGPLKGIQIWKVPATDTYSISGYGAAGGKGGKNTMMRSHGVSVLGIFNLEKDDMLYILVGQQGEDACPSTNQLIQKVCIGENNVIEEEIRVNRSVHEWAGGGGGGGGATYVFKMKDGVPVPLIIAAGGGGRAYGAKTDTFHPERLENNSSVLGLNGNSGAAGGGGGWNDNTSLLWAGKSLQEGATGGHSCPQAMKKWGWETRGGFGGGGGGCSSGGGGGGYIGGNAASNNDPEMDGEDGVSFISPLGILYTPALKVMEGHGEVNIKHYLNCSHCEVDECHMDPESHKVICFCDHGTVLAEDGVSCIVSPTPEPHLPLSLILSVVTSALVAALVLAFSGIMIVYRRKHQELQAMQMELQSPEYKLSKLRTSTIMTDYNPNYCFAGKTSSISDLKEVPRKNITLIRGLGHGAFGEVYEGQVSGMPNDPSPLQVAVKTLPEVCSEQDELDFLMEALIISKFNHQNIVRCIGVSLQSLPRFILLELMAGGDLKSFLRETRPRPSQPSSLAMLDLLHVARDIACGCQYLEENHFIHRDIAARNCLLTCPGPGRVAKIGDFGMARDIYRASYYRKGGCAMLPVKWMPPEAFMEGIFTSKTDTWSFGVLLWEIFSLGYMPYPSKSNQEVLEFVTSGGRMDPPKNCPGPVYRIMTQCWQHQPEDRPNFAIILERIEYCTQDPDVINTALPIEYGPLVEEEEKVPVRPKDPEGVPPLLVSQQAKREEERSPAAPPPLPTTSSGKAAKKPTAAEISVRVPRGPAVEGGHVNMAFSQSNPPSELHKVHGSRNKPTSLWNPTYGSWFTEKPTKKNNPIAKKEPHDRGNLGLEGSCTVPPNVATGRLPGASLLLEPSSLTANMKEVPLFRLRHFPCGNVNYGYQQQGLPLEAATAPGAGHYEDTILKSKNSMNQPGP
Outline: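 Kelly cells were treated with 100 nM compound for varying times and lysed at each time point. ALK levels were read by immunoblot.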

[7] = target: T1, ALK tyrosine kinase receptor; experiment: Induction of ALK degradation in human CHLA20 cells at 100 nM after 4 hrs in presence of ABCB1 inhibitor tariquidar by immunoblot method; type: cell-based
Outline: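 CHLA20 cells were co-treated with 125 nM tariquidar, then treated with 100 nM compound over a time course. ALK was read by immunoblot.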

[8] = target: Signal transducer and activator of transcription 3 (Homo sapiens) (UniProt P40763); experiment: Inhibition of STAT3 phosphorylation at Y705 in human Kelly cells at 250 nM after 6 to 48 hrs by immunoblot method; type: cell-based
Sequence of Signal transducer and activator of transcription 3 (Homo sapiens) (P40763 whole entry): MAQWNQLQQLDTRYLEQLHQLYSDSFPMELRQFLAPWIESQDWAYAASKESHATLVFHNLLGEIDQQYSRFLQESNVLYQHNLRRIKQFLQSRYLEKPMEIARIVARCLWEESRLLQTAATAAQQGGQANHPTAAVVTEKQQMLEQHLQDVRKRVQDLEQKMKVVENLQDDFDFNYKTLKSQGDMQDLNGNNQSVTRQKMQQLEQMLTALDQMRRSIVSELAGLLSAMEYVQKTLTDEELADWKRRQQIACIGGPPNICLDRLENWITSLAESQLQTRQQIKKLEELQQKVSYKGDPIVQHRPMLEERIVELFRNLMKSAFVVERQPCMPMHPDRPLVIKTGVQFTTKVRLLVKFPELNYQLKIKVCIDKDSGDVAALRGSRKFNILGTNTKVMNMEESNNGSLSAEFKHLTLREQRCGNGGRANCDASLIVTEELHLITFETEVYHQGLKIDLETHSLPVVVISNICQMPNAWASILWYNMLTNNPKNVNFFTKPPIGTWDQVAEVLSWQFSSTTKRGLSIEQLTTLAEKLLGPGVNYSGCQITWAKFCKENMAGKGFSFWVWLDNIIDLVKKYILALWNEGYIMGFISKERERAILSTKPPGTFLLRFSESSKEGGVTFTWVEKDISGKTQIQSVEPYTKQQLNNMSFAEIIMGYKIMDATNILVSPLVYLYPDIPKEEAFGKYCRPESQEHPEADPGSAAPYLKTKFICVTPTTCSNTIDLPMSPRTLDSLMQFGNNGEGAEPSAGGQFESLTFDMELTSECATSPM

[9] = target: Signal transducer and activator of transcription 3 (Homo sapiens) (UniProt P40763); experiment: Inhibition of STAT3 phosphorylation at Y705 in human CHLA20 cells at 250 nM after 6 to 48 hrs in presence of ABCB1 inhibitor tariquidar by immunoblot method; type: cell-based

| Compound | Activity (NCI-H3122) | Activity (KARPAS-299) | Activity (SU-DHL-1) | Activity (SH-SY5Y [1]) | Activity (Homo sapiens [2]) | Activity (Homo sapiens [3]) | Activity (SH-SY5Y [4]) | inhibition [5] | Activity [6] | Activity [7] | inhibition [8] | inhibition [9] |
| --- | --- | --- | --- | --- | --- | --- | --- | --- | --- | --- | --- | --- |
| COc1cc(N2CCC(N3CCN(C)CC3)CC2)ccc1Nc1ncc(Cl)c(Nc2ccccc2S(=O)(=O)C(C)C)n1 | Active | Active | Active | Active | Active | Active | Active | – | – | – | – | – |
| COc1cc(N2CCN(CCOCCOCCNC(=O)CNc3cccc4c3C(=O)N(C3CCCNC3=O)C4=O)CC2)ccc1Nc1ncc(Cl)c(Nc2ccccc2S(=O)(=O)C(C)C)n1 (stereo unspecified) | inactive | inactive | inactive | inactive | inactive | Active | Active | inactive | Active | Active | – | – |
| Cc1cc(Nc2ncc(Cl)c(Nc3ccccc3S(=O)(=O)C(C)C)n2)c(OC(C)C)cc1C1CCN(CCOCCOCCNC(=O)CNc2cccc3c2C(=O)N(C2CCCNC2=O)C3=O)CC1 (stereo unspecified) | inactive | inactive | inactive | inactive | inactive | Active | Active | inactive | Active | Active | – | – |
| Cc1cc(Nc2ncc(Cl)c(Nc3ccccc3S(=O)(=O)C(C)C)n2)c(OC(C)C)cc1C1CCNCC1 | Active | Active | Active | Active | Active | Active | Active | – | – | – | inactive | inactive |

Source: ChEMBL document CHEMBL4177764 (J Med Chem, 2018)
